Screens as filed in PubChem BioAssay.
NRP1-CendR mod = modulators of CendR peptide binding to NRP-1, primary screen, biochemical, fluorescence polarization, uHTS; inhibition, % at 25 µM; FAM-RPARPAR peptide binding to NRP-1; hit rate 0.85% among 360,000; Neuropilin-1 (Homo sapiens), O14786;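 active = inhibition or corrected inhibition above about 18%, plus a signal ratio from 0.5 to 1.5, limit read from the data, passing the limit was not always enough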
MEX-5 binding = MEX-5 zinc finger RNA-binding disruptors – biochemical, C. elegans, fluorescence polarization, MLPCN library, primary screen; Zinc finger protein mex-5 (Caenorhabditis elegans), Q9XUB2; MEX-5/FITC-TCR2 RNA binding; active compounds read low; activity score (negative = inhibition of binding), % at 10 µM; hit rate 0.38% among 300,000;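 active = inhibition past about -25% in most replicates, and total fluorescence under double the plate's negative control median, limit read from the data; inconclusive = replicates evenly split on the limit, or fluorescence at least double controls; inactive = too little inhibition in most replicates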;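 note: 0% = DMSO and -100% = 5 µM competing unlabeled TCR2 RNA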
HCV core dimer = inhibitors of HCV core protein dimerization, primary screen, biochemical, TR-FRET, high-throughput; TR-FRET GST/Flag-core106 dimerization, 1536-well; inhibition, % at 5 µM; hit rate 0.33% among 300,000;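 active = inhibition above the mean of all tested compounds plus 3 SD, set per screening campaign, cut at about 45% in these data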
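Material: Tagged HCV core106 pair (GST and Flag) | Amount: GST-core106 13.5 nM, Flag-core106 17 nM | Medium: KF-containing HEPES buffer, pH 7.45, DTT, CHAPS, BSA | Reagent: Eu donor and XL665 acceptor anti-tag antibodies | Schedule: 4 h at 22.5 °C | Technique: Time-resolved FRET, ex 340 nm, em 617 and 671 nm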
FID counter = compounds displacing fluorescent DNA intercalator, primary screen, artefact control for HCV NS3 helicase inhibitor project, biochemical, FID fluorescence; DNA fluorescent intercalator displacement; inhibition, % at 7.9 µM; hit rate 0.17% among 290,000; AID 1845, 2009; in the data active = inhibition above about 37%;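 note: 0% = vehicle and 100% = reference compound; higher means more ethidium bromide displaced from hairpin DNA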
Numbers without * were called inactive. Rows were chosen to be rich in hits. Some 1.5% of all compounds tested hit in one or more screens of this group.

Screening C/C=C\C=C/C(=O)Nc1cccc(C2=NOC3(C2)C[C@@H](C(N)=O)N(C(=O)COc2ccc(Cl)cc2)C3)c1 (stereo partly specified) returned NRP1-CendR mod -14, MEX-5 binding 3 and HCV core dimer 25.
For CN(c1ccccc1)c1ncnc2c1ncn2C the results were NRP1-CendR mod 17.
For O=C1/C(=C/c2ccco2)CCc2ccccc21 the results were NRP1-CendR mod -20, MEX-5 binding 2, HCV core dimer 3 and FID counter -11.
Screening COc1ccc(C(=O)N/N=C(\C)c2ccc3c(c2)C2C=CCC2C(c2ccccc2)N3)cc1 (stereo unspecified) returned NRP1-CendR mod -17, HCV core dimer 67* and FID counter -8.
For Cc1nc(C)c(C(=O)Nc2nc3c(C)cccc3s2)o1 the results were NRP1-CendR mod -9, MEX-5 binding -1, HCV core dimer 54* and FID counter -14.
`Nc1cc(=O)n(Cc2ccccc2)c(=O)n1-c1ccc(F)cc1` gave NRP1-CendR mod -4, MEX-5 binding -1, HCV core dimer 1 and FID counter -1.
COc1c(C)cc(C(O)c2ncc(-c3ccccc3)[nH]2)cc1C (stereo unspecified) was read as NRP1-CendR mod 3.
Screening C[C@H](CO)N1C[C@H](C)[C@@H](CN(C)C(=O)CCCN(C)C)OCc2cn(nn2)CCCC1=O returned NRP1-CendR mod 3.
Cc1cc(C)n2nc3nc(N4CCCC4)nc(-c4ccccc4)c3c2n1 was read as NRP1-CendR mod -22, MEX-5 binding 0, HCV core dimer 48* and FID counter -14.
For COc1ccc(/C=C(/CC(=O)NCc2ccc(Cl)cc2)c2nc3ccccc3s2)cc1 the results were NRP1-CendR mod -5, MEX-5 binding -2, HCV core dimer 31 and FID counter -7.
`COC(=O)[C@@]1(Cc2ccccc2)[C@H]2C(=O)N(Cc3ccccc3)C(=O)[C@H]2[C@H]2CN=C(SCC3CC3)N21` gave NRP1-CendR mod -20.
For CCC1CCC/C1=N\NC(=O)CCC(=O)Nc1ccccc1Cl (stereo unspecified) the results were NRP1-CendR mod -1, MEX-5 binding 1, HCV core dimer 4 and FID counter -6.
For Cc1cc(C(=O)CSc2nn3c(=O)c(C(C)(C)C)nnc3s2)c(C)n1-c1ccc(F)cc1 the results were NRP1-CendR mod -16, MEX-5 binding 1, HCV core dimer 49* and FID counter -12.
For Cc1nn(-c2ccccc2)c(Cl)c1C1C(C#N)=C(N)OC2=C1C(=O)CC(C)(C)C2 (stereo unspecified) the results were NRP1-CendR mod -5, MEX-5 binding 0, HCV core dimer -4 and FID counter -30.
COc1ccc(Cn2c(=O)sc3ccccc32)cc1 was read as NRP1-CendR mod 31*, MEX-5 binding 2, HCV core dimer 10 and FID counter -10.
CCOC(=O)N1CCN(C(=O)c2cccc(F)c2)CC1 was read as NRP1-CendR mod 5, MEX-5 binding -2, HCV core dimer -5 and FID counter -5.
For O=C(CSc1nc2cc(Cl)ccc2s1)NC(=O)NCc1ccco1 the results were NRP1-CendR mod -23, MEX-5 binding 1, HCV core dimer 57* and FID counter -8.
COc1ccc(N2Cc3ccc(C(=O)N/N=C\c4ccc(O)cc4O)cc3C2)cc1 was read as MEX-5 binding -1, HCV core dimer 68* and FID counter -24.
Screening Cc1sc2ncnc(SCC(=O)NC(=O)NCc3ccco3)c2c1C returned NRP1-CendR mod -19, MEX-5 binding 2, HCV core dimer 50* and FID counter -14.
Screening O=C(NC(C(=O)N/N=C/c1c2ccccc2cc2ccccc12)c1n[nH]c(=O)c2ccccc12)c1ccccc1 (stereo unspecified) returned NRP1-CendR mod 21, MEX-5 binding 3, HCV core dimer 47* and FID counter -24.
Screening NC(=O)c1c(NC(=O)c2ccccc2)sc2c1CCN(Cc1ccccc1)C2 returned NRP1-CendR mod -97, MEX-5 binding -27*, HCV core dimer 0 and FID counter 5.
Screening O=C(O)c1ccc(NC2=C/C(=N/S(=O)(=O)c3cccs3)c3ccccc3C2=O)cc1 returned NRP1-CendR mod 42*.
For CCCc1nnc(NC(=O)c2cc3ccccc3oc2=O)s1 the results were NRP1-CendR mod 26*, MEX-5 binding -2, HCV core dimer 1 and FID counter -1.
Screening Cc1cccc(-n2nc3c(c2NC(=O)c2ccco2)CS(=O)C3)c1C (stereo unspecified) returned NRP1-CendR mod 6, MEX-5 binding -1, HCV core dimer -2 and FID counter -3.
CC1Sc2ccccc2N(Cc2ccc(OC(F)(F)F)cc2)C1=O (stereo unspecified) was read as NRP1-CendR mod 5.
Screening CC1(C(=O)Nc2ccc3c(c2)OCCO3)CCN1C(=O)C1(c2ccc(Cl)cc2)CC1 (stereo unspecified) returned NRP1-CendR mod -1.
For O=C(O)c1ccccc1SCC(=O)N1CCOCC1 the results were NRP1-CendR mod 5, MEX-5 binding -1, HCV core dimer 1 and FID counter 0.
`CC(C)C(=O)Nc1sc2c(c1C(N)=O)CCN(Cc1ccccc1)C2` gave NRP1-CendR mod 4, MEX-5 binding 2, HCV core dimer 5 and FID counter -17.
`CCOC(=O)C(Cc1ccc(NC(=O)/C(=C/c2ccc(OC(C)=O)cc2)NC(C)=O)cc1)N1C(=O)c2ccccc2C1=O` (stereo unspecified) gave NRP1-CendR mod 9, MEX-5 binding -3, HCV core dimer 5 and FID counter -23.
For C=CCN1C=C2C(=O)C(C)(OC(=O)c3cccs3)C(=O)C=C2C=C1CCCC(=O)OC (stereo unspecified) the results were NRP1-CendR mod 28*, MEX-5 binding -3 and HCV core dimer -15.
`Cc1c(C)n2c(SCC(=O)N3CCC(C)CC3)nnc2[nH]c1=O` gave NRP1-CendR mod 24*, MEX-5 binding 2 and HCV core dimer 4.
OC(Cc1ccnc2ccccc12)C(Cl)(Cl)Cl (stereo unspecified) was read as NRP1-CendR mod -1.
For Cc1cc(=O)[nH]c(N/N=C/c2ccc(O)c(O)c2)n1 the results were NRP1-CendR mod 0, MEX-5 binding -42*, HCV core dimer -5 and FID counter -5.
Cn1c(=O)c2[nH]c(N/N=C(/C#N)C(N)=O)nc2n(C)c1=O was read as MEX-5 binding -27*, HCV core dimer -11 and FID counter -6.
Screening O=C(C[C@H]1CC[C@@H](NS(=O)(=O)c2ccccc2)[C@@H](CO)O1)NCc1ccc(Cl)c(Cl)c1 returned NRP1-CendR mod 18.
`CCn1c(=O)c(-c2cc(=O)[nH][nH]2)c(O)c2ccccc21` gave NRP1-CendR mod 5, MEX-5 binding -9, HCV core dimer -12 and FID counter -32.
`Cc1ccccc1-c1n[nH]nc1C1=CC(=O)CC(C)(C)C1` gave NRP1-CendR mod 9.
`NS(=O)(=O)c1ccc(NC2=CC(=O)C(=O)c3ccccc32)cc1` gave NRP1-CendR mod 31*, MEX-5 binding -3, HCV core dimer 1 and FID counter -2.
`COc1ccc(N2CCN(C(=O)c3cn(C4CCCC4)c(=O)c4c3c3ccccc3n4C)CC2)cc1` gave NRP1-CendR mod 39*, MEX-5 binding -2, HCV core dimer 6 and FID counter -35.
`Cc1cc(NC(=O)CCC(=O)N(c2ccccc2)C(C(=O)NC2CCCC2)c2cccs2)no1` (stereo unspecified) gave NRP1-CendR mod 20*, MEX-5 binding 0, HCV core dimer 9 and FID counter -34.
